From PubChem
Most compounds without a hit are left out; they make up all but 2.2% or so of the library.
CSN deneddyl inh: CSN deneddylation inhibition; inhibition, % at 12.5 µM; 360,000 compounds, 0.38% hits; Purified CSN, SCF-Nedd8-OG deneddylation, fluorescence polarization;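 active means pattern-corrected inhibition above about 35%, with an unprinted fluorescence ratio check between 0.5 and 1.5, limit read from the data, passing the limit was not always enough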;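 further: 0% = enzyme with substrate and 100% = substrate without enzyme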
Target sequence (Q92905 whole entry, looked up, one chain of several): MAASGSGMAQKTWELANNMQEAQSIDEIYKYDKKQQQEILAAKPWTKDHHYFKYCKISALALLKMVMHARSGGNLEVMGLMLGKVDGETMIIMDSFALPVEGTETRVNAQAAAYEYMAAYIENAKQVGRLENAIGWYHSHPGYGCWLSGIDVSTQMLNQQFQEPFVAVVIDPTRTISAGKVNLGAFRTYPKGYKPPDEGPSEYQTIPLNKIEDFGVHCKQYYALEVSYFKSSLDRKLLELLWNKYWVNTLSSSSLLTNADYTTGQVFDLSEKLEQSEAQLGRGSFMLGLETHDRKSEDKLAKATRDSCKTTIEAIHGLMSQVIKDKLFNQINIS
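Assay system: purified human Csn5 enzyme expressed in HEK293T cells; Input: 0.24 nM Csn5 enzyme, final concentration; Reagent: 10 nM SCFSkp2-Nedd8OG; Compound dosing: 12.5 µM single point; Times: reaction 90 min, room temperature; Technique: fluorescence polarization readout.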
Myeloid diff MLP: myeloid differentiation induction; ER-HoxA9 myeloid progenitors, lysozyme-GFP differentiation, flow cytometry; calls only at 10 µM; 360,000 compounds, 1% hits; AID 624256;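 active means normalized GFP-positive differentiation at or above the plate's own cutoff, the solvent-only control mean plus 3 SD; inconclusive means no clear call, values can overlap the other calls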;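 further: cells exposed to compound for four days before flow analysis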
HNF4A DNA FP: change in binding of human HNF4 alpha to DNA | P41235 | HNF4a-FITC DNA binding, fluorescence polarization, 1 h | activity change, % at 10 µM | 360,000 compounds, 0.3% hits | AID 1224865; in the data active means activity change above about 30%, passing the limit was not always enough
Granule exo inh: blocks lytic granule exocytosis. TALL-104 LAMP-1 surface exposure, flow cytometry; cells stimulated with thapsigargin and PMA. inhibition, % at 10 µM. 360,000 compounds, 0.66% hits;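 active means inhibition above about 55%, limit read from the data; inconclusive means no clear call, values can overlap the other calls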
The depositor's hits bear a star; i = inactive; u = inconclusive; x = no result shown; + = active, no number; ! = not active in a repeat.

SMILES | CSN deneddyl inh | Myeloid diff MLP | HNF4A DNA FP | Granule exo inh
CCOC(=O)c1ccc(NC(=O)Nc2ccc(F)cc2)cc1 | 2 | i | -1 | 1
O=c1[nH]c([N+](=O)[O-])nn1C(c1ccccc1)c1ccccc1 | -2 | i | 0 | 1
CCCN1C(=O)/C(=C/c2c(N3CCNC(=O)C3CC(=O)OCC)nc3c(C)cccn3c2=O)SC1=S (centres undefined) | -78 | + | 3 | 10
CC(C)/C=C1\CC/C(=C\c2ccc(N(C)C)cc2)C1=O | 90 | + | 121 | 56*
Nc1c(C(=O)Nc2ccc(S(=O)(=O)N3CCCC3)cc2)sc2nc3ccc(OC(F)(F)F)cc3cc12 | 15 | i | 43* | -10
O=c1oc(-c2ccccc2)nc2c1cnn2-c1ccccc1 | 5 | i | 0 | 6
COc1ccccc1NC(=O)CCC(=O)c1ccc(-c2ccccc2)cc1 | 5 | + | 34 | -4
O=S1(=O)CC(N2CCN(CC3CC3)CC2)CN1Cc1ccc(F)cc1 (centres undefined) | 3 | i | -1 | -2
O=C(COC(=O)CCC(=O)N1CCOCC1)Nc1ccc(Br)cc1Br | -4 | i | -1 | 5
O=C(NCc1cccnc1)c1cccc(S(=O)(=O)NCc2ccccc2)c1 | -1 | i | 3 | 4
CC1(C)CC(N2CCN(CCO)CC2)=CC(=S)N1 | 0 | + | -1 | -5
CC(=O)c1coc2ccc(OCC(=O)O)cc12 | 0 | + | 0 | -2
Cc1ccc(S(=O)(=O)N2C[C@H]3n4c(=O)ccc(=O)n4C[C@H](OC(=O)NC4CC4)[C@@]3(O)C2)cc1 | 2 | + | -2 | 2
COc1ccc(-c2ccc3c(c2)S(=O)(=O)c2cccc(C(=O)N4CCN(C5CCCCC5)CC4)c2C3=O)cc1OC | 28 | + | 35 | -4
O=C1Nc2ccccc2/C1=C/c1ccccc1Cl | 1 | i | 0 | 11
COc1ccc(-c2c(-c3cc(OC)cc(OC)c3)n(C)c3ccc(-c4ccc(N(C)C)nc4)cc23)cc1 | -2 | i | 0 | -4
COc1cccc(-c2nc(CS(=O)(=O)CC(=O)Nc3cc(OC)ccc3OC)c(C)o2)c1 | 3 | i | 4 | -3
CN(c1ccc(C(=O)N2CCN(Cc3ccccc3)CC2)cc1)S(=O)(=O)c1ccccc1 | 1 | + | 2 | 11
NCCCC(N)(C(=O)O)C(F)F (centres undefined) | 0 | + | 3 | -2
N#Cc1ccccc1OCC(=O)NC1CCCCCC1 | 2 | i | -1 | -3
CCOc1ccccc1OCCN1CCC(Cc2ccccc2)CC1 | 1 | i | 1 | 4
Cc1ccc(Cc2c(-c3ccco3)nc3c(C)cc(Br)cn23)cc1 | 18 | + | 7 | 36
CN(C)c1ccc(N/C=C/C(=O)c2ccc(F)cc2)cc1 | 13 | i | 44* | -2
COc1ccc(OC)c(CCNC(=O)c2cccc(NC(=O)C3=C(C)OCCS3)c2)c1 | 2 | i | -1 | 4
Cc1cc(C)c(NC(=O)CSCc2c(C)noc2C)c(Cl)c1 | 4 | i | 0 | -5
SMILES | CSN deneddyl inh | Myeloid diff MLP | HNF4A DNA FP | Granule exo inh
CCCNC(=O)Cn1c(=O)/c(=C/c2ccc(-c3cccc([N+](=O)[O-])c3)o2)s/c1=C\C(=O)C(C)(C)C | 1 | + | -49 | -1
C#CCNC(=O)C[C@@H]1C[C@@]2(C(=O)OC)CCCCC=C2N(CCc2ccc(OC)c(OC)c2)C1=O | 1 | i | -2 | 6
Cc1c(CCC(=O)NCCCn2ccnc2)c(=O)oc2c(C)c3oc4c(c3cc12)CCCC4 | 5 | + | 4 | 42
COc1ccc(CNC(=O)C(C)OC(=O)CO/N=C(\C)c2ccc3c(c2)OCO3)cc1 (centres undefined) | 0 | i | -2 | -2
Cn1c(=O)c2c(nc(CN3CCN(Cc4ccccc4)CC3)n2Cc2cccc(Cl)c2)n(C)c1=O | 0 | i | 6 | 0
Cn1c(=O)c2ncn(CC(=O)Nc3ccc4c5c(cccc35)CC4)c2n(C)c1=O | 0 | + | 15 | -3
CCNC(=S)NNC(=O)CCc1nc2cc(Cl)ccc2n(Cc2ccccc2)c1=O | 2 | + | 3 | 8
O=C1c2ccccc2NC(c2cccc(Cl)c2)N1N=C1CCCCCC1 (centres undefined) | 57* | i | -3 | 0
Cc1ccc(-c2nnc(N(C)C(=O)c3cccnc3)s2)cn1 | -2 | i | -1 | -1
Cc1ccc(CN2CCN(Cc3cnc(C)s3)CC2CCO)cc1 (centres undefined) | -15 | i | -1 | 2
Cc1ccc2nc3c(cc(C(N)=S)c(=N)n3CCCOC(C)C)c(=O)n2c1 | 4 | + | 3 | 14
O=C(NCCc1ccccc1)c1cccc(NC(=O)C2CC2)c1 | 0 | + | 0 | -2
COc1ccc(NC(=O)/C(Cl)=C(/Cl)S(=O)Cc2ccccc2)cn1 (centres undefined) | 0 | u | 0 | 39
COc1ccc(CNc2ccc(Cl)cc2)cc1Cn1ccnc1 | 1 | i | 1 | 45
CC1(C)Cc2c(c(N3CCOCC3)nc3sc(-c4ccc(C(=O)O)o4)c(N)c23)CO1 | 62* | + | 85* | -12
C=CC(=O)Nc1ccc(Nc2nc(NC3CCC(N(C)C)CC3)nc3c2ncn3C(C)C)cc1 (centres undefined) | 37* | i | 18 | -4
O=C(COc1ccc([N+](=O)[O-])cc1)NC(C(=O)O)C(O)c1cccc([N+](=O)[O-])c1 (centres undefined) | 53* | i | 8 | -2
CCOC(=O)[C@]12CCCC=C1N(Cc1ccccc1)C(=O)[C@H](CC(=O)NCc1cccc(C(F)(F)F)c1)C2 | -5 | i | -1 | 0
CCCc1nc(SCC(=O)N2CCC(Cc3ccccc3)CC2)c2c(=O)n(C)c(=O)n(C)c2n1 | 1 | + | -3 | -2
CCOC(=O)CC1C(=O)NCCN1c1nc2ccc(C)cn2c(=O)c1/C=C1\SC(=S)N(CC(C)C)C1=O (centres undefined) | 91 | + | 85 | 0
COc1ccc(OC)c(S(=O)(=O)ON2C(=O)c3ccccc3C2=O)c1 | 1 | + | -3 | -7
CN1CCN(S(=O)(=O)c2cccc(C(=O)Nc3cc(C(F)(F)F)ccc3N3CCCCC3)c2)CC1 | 0 | + | 2 | 16
CCCCCNC(=O)C(c1ccc(OC)cc1)n1c(=O)c(-c2ccco2)nc2ccccc21 (centres undefined) | 24 | i | 17 | 0
O=C(COC(=O)C(CO)NS(=O)(=O)c1ccc(Br)cc1)Nc1ccc2c(c1)OCCO2 (centres undefined) | -3 | i | 8 | 19
COc1cccc(/C=C2\SC(=S)N(c3cccnc3)C2=O)c1OC | 0 | i | 2 | 6
CC(=O)Nc1nc(C)c(Oc2ccc(Cl)cc2)c(=O)[nH]1 | 3 | i | -1 | 9
COc1cc2c(cc1OC)C(c1cc(OC)c(OC)c(OC)c1)C1(O)C(=O)OCC1(O)C2 (centres undefined) | 1 | u | 0 | -16
O=C1c2ccccc2C(=O)N1c1ccc(S(=O)(=O)N2CCCCC2)cc1 | 3 | i | 3 | -7
COc1ccc(OC)c(CNc2ccc3c(c2)CCC3)c1 | 6 | + | 7 | 38
COC(=O)[C@]1(C)N[C@H](CN(C)S(=O)(=O)c2ccc(OC(F)(F)F)cc2)[C@@H]2C(=O)N(Cc3ccccc3)C(=O)[C@@H]21 | -1 | i | 0 | -2
